The values below come from ChEMBL document CHEMBL1817581, “Synthesis, antibacterial evaluation and QSAR studies of 7-[4-(5-aryl-1,3,4-oxadiazole-2-yl)piperazinyl] quinolone derivatives” (2011).

For the first assay, the system named is Bacillus subtilis. The assay can be described thus: Antibacterial activity against Bacillus subtilis MTCC 2423 after 24 hrs by NCCLS M7-A6 serial dilution method. Further details: unit not given here.
In the case of `CCn1cc(C(=O)O)c(=O)c2cc(F)c(N3CCN(c4nnc(-c5ccccc5)o4)CC3)cc21`, the “-logMIC” value is 2.58.

As for `O=C(O)c1cn(C2CC2)c2cc(N3CCN(c4nnc(-c5cccc([N+](=O)[O-])c5)o4)CC3)c(F)cc2c1=O`, the “-logMIC” value is given as 2.28.

Take `COc1c(N2CCN(c3nnc(-c4ccc([N+](=O)[O-])cc4)o3)C(C)C2)c(F)cc2c(=O)c(C(=O)O)cn(C3CC3)c12` (stereo unspecified): the “-logMIC” value came out at 3.11.

As for `CCn1cc(C(=O)O)c(=O)c2cc(F)c(N3CCN(c4nnc(-c5ccc([N+](=O)[O-])c([N+](=O)[O-])c5)o4)CC3)cc21`, the “-logMIC” value came to 3.87.

Turning to `COc1ccc(-c2nnc(N3CCN(c4cc5c(cc4F)c(=O)c(C(=O)O)cn5C4CC4)CC3)o2)cc1`, the “-logMIC” value was 3.09.

As to `COc1ccc(-c2nnc(N3CCN(c4c(F)cc5c(=O)c(C(=O)O)cn(C6CC6)c5c4OC)CC3C)o2)cc1OC` (stereo unspecified), the “-logMIC” value came out at 3.27.

Turning to `CCn1cc(C(=O)O)c(=O)c2cc(F)c(N3CCN(c4nnc(-c5ccccc5Cl)o4)CC3)cc21`, the “-logMIC” value worked out at 3.21.

Take `O=C(O)c1cn(C2CC2)c2cc(N3CCN(c4nnc(-c5ccccc5)o4)CC3)c(F)cc2c1=O`: the “-logMIC” value was found to be 3.87.

Regarding `COc1c(N2CCN(c3nnc(-c4cccc([N+](=O)[O-])c4)o3)C(C)C2)c(F)cc2c(=O)c(C(=O)O)cn(C3CC3)c12` (stereo unspecified), the “-logMIC” value is 3.55.

As to `CCn1cc(C(=O)O)c(=O)c2cc(F)c(N3CCN(c4nnc(-c5ccc([N+](=O)[O-])cc5)o4)CC3)cc21`, the “-logMIC” value is 3.63.

On to `O=C(O)c1cn(C2CC2)c2cc(N3CCN(c4nnc(-c5ccc([N+](=O)[O-])c([N+](=O)[O-])c5)o4)CC3)c(F)cc2c1=O`, for which the “-logMIC” value was determined as 3.25.

As to `COc1ccc(-c2nnc(N3CCN(c4c(F)cc5c(=O)c(C(=O)O)cn(C6CC6)c5c4OC)CC3C)o2)cc1` (stereo unspecified), the “-logMIC” value came out at 3.09.

For the molecule `CCn1cc(C(=O)O)c(=O)c2cc(F)c(N3CCN(c4nnc(-c5ccc(OC)c(OC)c5)o4)CC3)cc21`, the “-logMIC” value was 2.43.

`O=C(O)c1cn(C2CC2)c2cc(N3CCN(c4nnc(-c5ccccc5Cl)o4)CC3)c(F)cc2c1=O`: the “-logMIC” value is 2.38.

Take `COc1c(N2CCN(c3nnc(-c4ccccc4)o3)C(C)C2)c(F)cc2c(=O)c(C(=O)O)cn(C3CC3)c12` (stereo unspecified): the “-logMIC” value is on record as 3.54.

As for `CCn1cc(C(=O)O)c(=O)c2cc(F)c(N3CCN(c4nnc(-c5cccc([N+](=O)[O-])c5)o4)CC3)cc21`, the “-logMIC” value is on record as 2.84.

`O=C(O)c1cn(C2CC2)c2cc(N3CCN(c4nnc(-c5ccc([N+](=O)[O-])cc5)o4)CC3)c(F)cc2c1=O`: the “-logMIC” value is 2.32.

As to `COc1c(N2CCN(c3nnc(-c4ccc([N+](=O)[O-])c([N+](=O)[O-])c4)o3)C(C)C2)c(F)cc2c(=O)c(C(=O)O)cn(C3CC3)c12` (stereo unspecified), the “-logMIC” value was 2.96.

On to `CCn1cc(C(=O)O)c(=O)c2cc(F)c(N3CCN(c4nnc(-c5ccc(OC)cc5)o4)CC3)cc21`, for which the “-logMIC” value worked out at 3.2.

For the molecule `COc1ccc(-c2nnc(N3CCN(c4cc5c(cc4F)c(=O)c(C(=O)O)cn5C4CC4)CC3)o2)cc1OC`, the “-logMIC” value is on record as 2.67.

With `COc1c(N2CCN(c3nnc(-c4ccccc4Cl)o3)C(C)C2)c(F)cc2c(=O)c(C(=O)O)cn(C3CC3)c12` (stereo unspecified), the “-logMIC” value was found to be 3.24.

With `O=C(O)c1cn(C2CC2)c2cc(N3CCNCC3)c(F)cc2c1=O` [CIPROFLOXACIN], the “-logMIC” value worked out at 3.16.

The next assay relates to Escherichia coli. The assay is described as follows: Antibacterial activity against Escherichia coli MTCC 739 after 24 hrs by NCCLS M7-A6 serial dilution method. In kind it is functional. In short, it runs like this:
(§1)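 Two-fold tube dilution in culture medium; compounds dissolved in DMSO and diluted to final concentrations starting from 10 μg/ml until MIC reached. Incubated 24 h at 30 °C. MIC taken as the lowest concentration completely inhibiting growth, reported as pMIC (negative log of molar MIC). Medium plus DMSO was the negative control, ciprofloxacin the positive control. Run in triplicate.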
Regarding `CCn1cc(C(=O)O)c(=O)c2cc(F)c(N3CCN(c4nnc(-c5ccccc5)o4)CC3)cc21`, the “-logMIC” value is given as 2.65.

As to `O=C(O)c1cn(C2CC2)c2cc(N3CCN(c4nnc(-c5cccc([N+](=O)[O-])c5)o4)CC3)c(F)cc2c1=O`, the “-logMIC” value is listed as 2.17.

Take `COc1c(N2CCN(c3nnc(-c4ccc([N+](=O)[O-])cc4)o3)C(C)C2)c(F)cc2c(=O)c(C(=O)O)cn(C3CC3)c12` (stereo unspecified): the “-logMIC” value is on record as 3.24.

For `CCn1cc(C(=O)O)c(=O)c2cc(F)c(N3CCN(c4nnc(-c5ccc([N+](=O)[O-])c([N+](=O)[O-])c5)o4)CC3)cc21`, the “-logMIC” value was 3.63.

Consider `COc1ccc(-c2nnc(N3CCN(c4cc5c(cc4F)c(=O)c(C(=O)O)cn5C4CC4)CC3)o2)cc1`, for which the “-logMIC” value stood at 3.2.

As to `COc1ccc(-c2nnc(N3CCN(c4c(F)cc5c(=O)c(C(=O)O)cn(C6CC6)c5c4OC)CC3C)o2)cc1OC` (stereo unspecified), the “-logMIC” value amounted to 3.27.

For the molecule `CCn1cc(C(=O)O)c(=O)c2cc(F)c(N3CCN(c4nnc(-c5ccccc5Cl)o4)CC3)cc21`, the “-logMIC” value turned out to be 3.6.

For `O=C(O)c1cn(C2CC2)c2cc(N3CCN(c4nnc(-c5ccccc5)o4)CC3)c(F)cc2c1=O`, the “-logMIC” value amounted to 3.22.

Turning to `COc1c(N2CCN(c3nnc(-c4cccc([N+](=O)[O-])c4)o3)C(C)C2)c(F)cc2c(=O)c(C(=O)O)cn(C3CC3)c12` (stereo unspecified), the “-logMIC” value is listed as 3.55.

As to `CCn1cc(C(=O)O)c(=O)c2cc(F)c(N3CCN(c4nnc(-c5ccc([N+](=O)[O-])cc5)o4)CC3)cc21`, the “-logMIC” value is recorded as 3.24.

Take `O=C(O)c1cn(C2CC2)c2cc(N3CCN(c4nnc(-c5ccc([N+](=O)[O-])c([N+](=O)[O-])c5)o4)CC3)c(F)cc2c1=O`: the “-logMIC” value worked out at 3.65.

As for `COc1ccc(-c2nnc(N3CCN(c4c(F)cc5c(=O)c(C(=O)O)cn(C6CC6)c5c4OC)CC3C)o2)cc1` (stereo unspecified), the “-logMIC” value stood at 3.07.

Turning to `CCn1cc(C(=O)O)c(=O)c2cc(F)c(N3CCN(c4nnc(-c5ccc(OC)c(OC)c5)o4)CC3)cc21`, the “-logMIC” value is listed as 2.68.

For `O=C(O)c1cn(C2CC2)c2cc(N3CCN(c4nnc(-c5ccccc5Cl)o4)CC3)c(F)cc2c1=O`, the “-logMIC” value is 2.43.

`COc1c(N2CCN(c3nnc(-c4ccccc4)o3)C(C)C2)c(F)cc2c(=O)c(C(=O)O)cn(C3CC3)c12` (stereo unspecified): the “-logMIC” value came to 2.94.

As to `CCn1cc(C(=O)O)c(=O)c2cc(F)c(N3CCN(c4nnc(-c5cccc([N+](=O)[O-])c5)o4)CC3)cc21`, the “-logMIC” value came to 2.69.

Turning to `O=C(O)c1cn(C2CC2)c2cc(N3CCN(c4nnc(-c5ccc([N+](=O)[O-])cc5)o4)CC3)c(F)cc2c1=O`, the “-logMIC” value turned out to be 2.32.

As to `COc1c(N2CCN(c3nnc(-c4ccc([N+](=O)[O-])c([N+](=O)[O-])c4)o3)C(C)C2)c(F)cc2c(=O)c(C(=O)O)cn(C3CC3)c12` (stereo unspecified), the “-logMIC” value turned out to be 3.66.

As to `CCn1cc(C(=O)O)c(=O)c2cc(F)c(N3CCN(c4nnc(-c5ccc(OC)cc5)o4)CC3)cc21`, the “-logMIC” value amounted to 3.5.

Consider `COc1ccc(-c2nnc(N3CCN(c4cc5c(cc4F)c(=O)c(C(=O)O)cn5C4CC4)CC3)o2)cc1OC`, for which the “-logMIC” value turned out to be 2.67.

Regarding `COc1c(N2CCN(c3nnc(-c4ccccc4Cl)o3)C(C)C2)c(F)cc2c(=O)c(C(=O)O)cn(C3CC3)c12` (stereo unspecified), the “-logMIC” value is 3.17.

On to `O=C(O)c1cn(C2CC2)c2cc(N3CCNCC3)c(F)cc2c1=O` [CIPROFLOXACIN], for which the “-logMIC” value stood at 3.52.

The next assay relates to Staphylococcus aureus. The assay can be described thus: Antibacterial activity against Staphylococcus aureus subsp. aureus MTCC 1430 after 24 hrs by NCCLS M7-A6 serial dilution method. In kind it is functional. In short, it runs like this:
as §1
Turning to `CCn1cc(C(=O)O)c(=O)c2cc(F)c(N3CCN(c4nnc(-c5ccccc5)o4)CC3)cc21`, the “-logMIC” value is 2.58.

Take `O=C(O)c1cn(C2CC2)c2cc(N3CCN(c4nnc(-c5cccc([N+](=O)[O-])c5)o4)CC3)c(F)cc2c1=O`: the “-logMIC” value worked out at 2.24.

Regarding `COc1c(N2CCN(c3nnc(-c4ccc([N+](=O)[O-])cc4)o3)C(C)C2)c(F)cc2c(=O)c(C(=O)O)cn(C3CC3)c12` (stereo unspecified), the “-logMIC” value was determined as 3.61.

Consider `CCn1cc(C(=O)O)c(=O)c2cc(F)c(N3CCN(c4nnc(-c5ccc([N+](=O)[O-])c([N+](=O)[O-])c5)o4)CC3)cc21`, for which the “-logMIC” value stood at 3.24.

With `COc1ccc(-c2nnc(N3CCN(c4cc5c(cc4F)c(=O)c(C(=O)O)cn5C4CC4)CC3)o2)cc1`, the “-logMIC” value amounted to 3.12.

With `COc1ccc(-c2nnc(N3CCN(c4c(F)cc5c(=O)c(C(=O)O)cn(C6CC6)c5c4OC)CC3C)o2)cc1OC` (stereo unspecified), the “-logMIC” value came out at 3.36.

`CCn1cc(C(=O)O)c(=O)c2cc(F)c(N3CCN(c4nnc(-c5ccccc5Cl)o4)CC3)cc21`: the “-logMIC” value is on record as 3.21.

Consider `O=C(O)c1cn(C2CC2)c2cc(N3CCN(c4nnc(-c5ccccc5)o4)CC3)c(F)cc2c1=O`, for which the “-logMIC” value stood at 3.26.

Regarding `COc1c(N2CCN(c3nnc(-c4cccc([N+](=O)[O-])c4)o3)C(C)C2)c(F)cc2c(=O)c(C(=O)O)cn(C3CC3)c12` (stereo unspecified), the “-logMIC” value turned out to be 3.25.

Regarding `CCn1cc(C(=O)O)c(=O)c2cc(F)c(N3CCN(c4nnc(-c5ccc([N+](=O)[O-])cc5)o4)CC3)cc21`, the “-logMIC” value is reported as 3.63.

For `O=C(O)c1cn(C2CC2)c2cc(N3CCN(c4nnc(-c5ccc([N+](=O)[O-])c([N+](=O)[O-])c5)o4)CC3)c(F)cc2c1=O`, the “-logMIC” value was 2.95.

Take `COc1ccc(-c2nnc(N3CCN(c4c(F)cc5c(=O)c(C(=O)O)cn(C6CC6)c5c4OC)CC3C)o2)cc1` (stereo unspecified): the “-logMIC” value is 3.17.

As to `CCn1cc(C(=O)O)c(=O)c2cc(F)c(N3CCN(c4nnc(-c5ccc(OC)c(OC)c5)o4)CC3)cc21`, the “-logMIC” value was 2.43.

`O=C(O)c1cn(C2CC2)c2cc(N3CCN(c4nnc(-c5ccccc5Cl)o4)CC3)c(F)cc2c1=O`: the “-logMIC” value is listed as 2.43.

In the case of `COc1c(N2CCN(c3nnc(-c4ccccc4)o3)C(C)C2)c(F)cc2c(=O)c(C(=O)O)cn(C3CC3)c12` (stereo unspecified), the “-logMIC” value is on record as 3.62.

Turning to `CCn1cc(C(=O)O)c(=O)c2cc(F)c(N3CCN(c4nnc(-c5cccc([N+](=O)[O-])c5)o4)CC3)cc21`, the “-logMIC” value came out at 2.84.

With `O=C(O)c1cn(C2CC2)c2cc(N3CCN(c4nnc(-c5ccc([N+](=O)[O-])cc5)o4)CC3)c(F)cc2c1=O`, the “-logMIC” value was 2.63.

In the case of `COc1c(N2CCN(c3nnc(-c4ccc([N+](=O)[O-])c([N+](=O)[O-])c4)o3)C(C)C2)c(F)cc2c(=O)c(C(=O)O)cn(C3CC3)c12` (stereo unspecified), the “-logMIC” value turned out to be 2.64.

Take `CCn1cc(C(=O)O)c(=O)c2cc(F)c(N3CCN(c4nnc(-c5ccc(OC)cc5)o4)CC3)cc21`: the “-logMIC” value came out at 3.2.

In the case of `COc1ccc(-c2nnc(N3CCN(c4cc5c(cc4F)c(=O)c(C(=O)O)cn5C4CC4)CC3)o2)cc1OC`, the “-logMIC” value turned out to be 2.91.

For the molecule `COc1c(N2CCN(c3nnc(-c4ccccc4Cl)o3)C(C)C2)c(F)cc2c(=O)c(C(=O)O)cn(C3CC3)c12` (stereo unspecified), the “-logMIC” value is on record as 3.24.

`O=C(O)c1cn(C2CC2)c2cc(N3CCNCC3)c(F)cc2c1=O` [CIPROFLOXACIN]: the “-logMIC” value was 3.16.
